Screening results (PubChem BioAssay)
rCAG binder: binders of r(CAG) RNA repeats, primary screen, biochemical, fluorescence. inhibition, % at 3 µM. r(CAG) RNA repeat, TO-PRO-1 dye displacement fluorescence. 370,000 tested, 1.3% active;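 active means inhibition above the plate cutoff, the mean of all test compounds on that plate plus 3 SD, cut at about 35% in these data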;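 further: higher means more dye released from RNA so lower well fluorescence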
SIAE primary: human SIAE inhibitors, primary screen, biochemical, fluorescence polarization, FP-Rh probe, 1536-well HTS. 370,000 tested, 0.69% active. Sialate O-acetylesterase (Homo sapiens), Q9HAT2. SIAE FP-Rh probe binding. inhibition, % at 9.66 µM;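 active means inhibition above a cutoff: mean of compounds within the control limits plus 3 SD of those, cut at about 17% in these data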
HTRA1 inhibitor: HTRA1 serine protease inhibitors, primary screen, biochemical, fluorescence polarization, HTS | Q92743 | recombinant HTRA1, FP-rhodamine activity-based probe | inhibition, % at 5.96 µM | 340,000 tested, 0.5% active | AID 504803, 2011; in the data active means inhibition above about 36%
ABHD4 inh: ABHD4 inhibitors, primary screen, biochemical, fluorescence polarization, mouse. inhibition, % at 8.92 µM. purified mABHD4, FP-Rh probe fluorescence polarization. (Lyso)-N-acylphosphatidylethanolamine lipase (Mus musculus), Q8VD66. 370,000 tested, 0.54% active. AID 720543, 2013;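 active means inhibition exceeding the mean over every tested compound plus 3 SD, cut at about 30% in these data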
Target sequence (Q8VD66 whole entry, looked up): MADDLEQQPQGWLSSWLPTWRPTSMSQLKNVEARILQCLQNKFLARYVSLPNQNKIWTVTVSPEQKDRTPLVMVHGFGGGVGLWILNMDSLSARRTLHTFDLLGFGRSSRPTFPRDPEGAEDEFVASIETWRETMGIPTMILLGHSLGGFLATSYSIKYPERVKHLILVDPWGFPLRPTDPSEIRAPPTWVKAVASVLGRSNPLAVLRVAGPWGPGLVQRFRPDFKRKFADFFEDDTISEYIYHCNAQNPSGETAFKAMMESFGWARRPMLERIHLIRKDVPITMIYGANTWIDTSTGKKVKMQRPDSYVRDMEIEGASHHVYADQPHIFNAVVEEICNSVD
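assay system = mABHD4 protein | compound dosing = single nominal dose of 8.92 µM, 0.89% DMSO final | read-out basis = percent inhibition of probe binding, normalized to plate controls | schedule = Enzyme–compound pre-incubation 45 min, then probe 60 min, both 25 °C | detection = fluorescence polarization, excitation 525 nm, emission 598 nm, BODIPY TMR filters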
PRMT1 FP inh: PRMT1 methyltransferase inhibitors, primary screen, biochemical, fluorescence polarization | Protein arginine N-methyltransferase 1 (Homo sapiens), Q99873 | recombinant PRMT1, activity-based probe fluorescence polarization | inhibition, % at 2.79 µM | 370,000 tested, 1.3% active | AID 652257, 2013;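 active means inhibition above about 21% made by adding two undisclosed values, limit read from the data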
mABHD4 conf: ABHD4 inhibitors, retest, confirmation, biochemical, fluorescence polarization, mouse; inhibition, % at 8.92 µM; 1,800 tested, 55% active; shares compounds with ABHD4 inh; purified mABHD4, FP-Rh probe fluorescence polarization; AID 720658, 2013;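 active means mean inhibition across replicates above the hit cutoff set in the primary screen, cut at about 30% in these data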
Large screens that a line does not name were inactive (follow-up assays come after a bar, where shown). In the library only some 3.3% were active in any assay of this set; here they are far more common.

Cc1c(C(=O)N(C)C)sc2nc(-c3ccccn3)[nH]c(=O)c12	none
CC1(C)CC(=O)C2=C(C1)NC1=C(C(=O)c3ccccc31)C2c1ccccc1 (stereo not drawn)	ABHD4 inh 51.4 | mABHD4 conf 46.5
C/C(C=NNC(=O)c1cc(-c2ccc(Cl)cc2)n[nH]1)=C\c1ccccc1	none (no result: HTRA1 inhibitor)
c1ccc(-c2sc3ccccc3c2-c2ccc(OCCN3CCCC3)cc2)cc1	ABHD4 inh 30.6 | mABHD4 conf inactive
CC1=CC2=NC(=O)/C(=C/c3coc4ccc(Cl)cc4c3=O)C(=N)N2O1	none
F[B-](F)(F)c1cnc2ccccc2c1	ABHD4 inh 31.1 | mABHD4 conf inactive
COC(=O)c1ccc(OC(=O)CCN2c3ccccc3Sc3ccccc32)cc1	none
Cc1nnc(NS(=O)(=O)c2ccc(N=Nc3ccc(N)nc3N)cc2)s1	ABHD4 inh 58.3 | mABHD4 conf 34.3
CC(C)(C)OC(=O)N1Cc2cc3ccccc3nc2C1	none
O=C(CSc1nnc(-c2ccco2)n1Cc1ccco1)c1ccc([N+](=O)[O-])cc1	none (no result: HTRA1 inhibitor)
NNc1nc2c(F)cccc2s1	ABHD4 inh 76.8 | mABHD4 conf 31.8
O=C1CCN(Cc2ccccc2)C(=O)N1	none
Cc1cccc(NC(=O)NNC(=O)c2ccccn2)c1	ABHD4 inh 30.4 | mABHD4 conf inactive
CCn1nc(C)cc1C(=O)N1CCCC(N(C)CCc2ccc(OC)c(OC)c2)C1 (stereo not drawn)	none
CC(C)CC(=O)Nc1ccc(C(=O)COC(=O)C2=COCCO2)cc1	ABHD4 inh 94.7 | mABHD4 conf inactive
CC(C)(C)NC(=O)C(c1ccccc1)n1c(-c2ccc(-c3ccccc3)cc2)nc2ccccc21 (stereo not drawn)	none (no result: HTRA1 inhibitor)
NNc1nc2c(F)cc(F)cc2s1	ABHD4 inh 44.7 | mABHD4 conf inactive
O=C(O)C1Nc2c(O)cccc2C2C=CCC12 (stereo not drawn)	rCAG binder 82.5, SIAE primary 63.9, HTRA1 inhibitor 50.1, ABHD4 inh 43.5 | mABHD4 conf 47.2
CC1(C)CC(=O)C2=C(C1)NC1=C(C(=O)c3ccccc31)C2c1cc([N+](=O)[O-])ccc1O (stereo not drawn)	ABHD4 inh 48.9 | mABHD4 conf 65.8
COc1ccc(OC)c(C2C3CN(C(C)C)CC=C3C(C#N)=C(N)C2(C#N)C#N)c1 (stereo not drawn)	none
Oc1ccc(C(=S)N2CCCC2)cc1	none
Cc1cc2c(c(=O)o1)[C@@]1(C(=O)N(C)c3cc(Br)ccc31)C1=C(CCCC1=O)O2	none (no result: HTRA1 inhibitor)
O=C1NC(=Nc2ccc(Cl)cc2)/C(=C/c2ccco2)S1	none
Cc1ccccc1-c1nnc2n1N=C(c1ccc(O)c(O)c1)CS2	ABHD4 inh 31.6 (no result: HTRA1 inhibitor) | mABHD4 conf inactive
O=C(NNC(=O)c1ccccn1)c1cccc([N+](=O)[O-])c1	ABHD4 inh 32.3 | mABHD4 conf inactive
Cc1cc2c(NC(=O)Nc3ccc(C(F)(F)F)cc3)cccc2nn1	ABHD4 inh 109.4 | mABHD4 conf inactive
Cc1ccccc1C(=O)Nc1ccc(C(=O)NNC(=O)CCCOc2ccc(Cl)cc2Cl)cc1	none
O=C(CSc1nnc(-c2cccnc2)n1C1CCCCC1)NC1CCCCCC1	none (no result: HTRA1 inhibitor)
CN1CCN(c2cc(-c3ccc4ccccc4c3)nc3ccnn23)CC1	none (no result: HTRA1 inhibitor)
C[C@H](O)[C@@H]1C(=O)N2CCc3c([nH]c4c(-c5ccccc5)cccc34)[C@@H]2C[C@@H]1N(C)C(=O)NC1CCCCC1	none (no result: HTRA1 inhibitor)
O=C1Cc2cc(S(=O)(=O)N3CCN(c4ccc(C(=O)O)cc4)CC3)ccc2N1	ABHD4 inh 33.1 (no result: HTRA1 inhibitor) | mABHD4 conf inactive
CN(C)c1ccc(C=Nc2ccc(N(C)C)cc2)cc1	ABHD4 inh 37.4, PRMT1 FP inh 21.9 | mABHD4 conf inactive
NS(=O)(=O)c1ccc(-c2ccc(C=C3C(=O)c4ccccc4C3=O)o2)cc1	none
COc1ccccc1CN1CC(C(=O)NCCc2ncccc2C)CCC1=O (stereo not drawn)	none
COc1cc2cc(C)nc(Cc3cccc4ccccc34)c2cc1OC	ABHD4 inh 32.5 | mABHD4 conf 40.5
CCN(CCO)C(=O)c1ccc2oc(Cc3ccc(Cl)cc3)nc2c1	none
